# Reference: ChEMBL document CHEMBL5376013, “Design, synthesis and biological evaluation of novel morpholinopyrimidine-5-carbonitrile derivatives as dual PI3K/mTOR inhibitors” (RSC Med Chem, 2024)
# Assays:
# Type in all cases: functional
# Details in all cases: read-out: GI
# HL-60 = assay: Antitumor activity against human HL-60 cells assessed as growth inhibition at 10 uM relative to control
# How it was run: (§1)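 After drug addition, plates were incubated 48 h at 37 °C under 5% CO2. Adherent cells were fixed with cold TCA (10% final, 60 min, 4 °C) and suspension cells with 16% final TCA. Staining used 0.4% SRB in 1% acetic acid, solubilized in 10 mM trizma, read at A515. Percent growth was calculated from time-zero, control and treated absorbances.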
# MOLT-4 = assay: Antitumor activity against human MOLT-4 cells assessed as growth inhibition at 10 uM relative to control; how it was run: as §1
# EKVX = assay: Antitumor activity against human EKVX cells assessed as growth inhibition at 10 uM relative to control; how it was run: as §1
# HOP-62 = assay: Antitumor activity against human HOP-62 cells assessed as growth inhibition at 10 uM relative to control; how it was run: as §1
# HOP-92 = assay: Antitumor activity against human HOP-92 cells assessed as growth inhibition at 10 uM relative to control; how it was run: as §1
# NCI-H226 = assay: Antitumor activity against human NCI-H226 cells assessed as growth inhibition at 10 uM relative to control; how it was run: as §1
# NCI-H322M = assay: Antitumor activity against human NCI-H322M cells assessed as growth inhibition at 10 uM relative to control; how it was run: as §1
# NCI-H460 = assay: Antitumor activity against human NCI-H460 cells assessed as growth inhibition at 10 uM relative to control; how it was run: as §1
# NCI-H522 = assay: Antitumor activity against human NCI-H522 cells assessed as growth inhibition at 10 uM relative to control; how it was run: as §1
# COLO 205 = assay: Antitumor activity against human COLO 205 cells assessed as growth inhibition at 10 uM relative to control; how it was run: as §1
# HCT-116 = assay: Antitumor activity against human HCT-116 cells assessed as growth inhibition at 10 uM relative to control; how it was run: as §1
# HCT-15 = assay: Antitumor activity against human HCT-15 cells assessed as growth inhibition at 10 uM relative to control; how it was run: as §1
# HT-29 = assay: Antitumor activity against human HT-29 cells assessed as growth inhibition at 10 uM relative to control; how it was run: as §1
# KM12 = assay: Antitumor activity against human KM12 cells assessed as growth inhibition at 10 uM relative to control; how it was run: as §1
# SW-620 = assay: Antitumor activity against human SW-620 cells assessed as growth inhibition at 10 uM relative to control
# How it was run: (§2)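 Drug exposure 48 h at 37 °C, 5% CO2. Adherent cells fixed with cold TCA (10% final), suspension cells with TCA (16% final). Stained with 0.4% SRB in 1% acetic acid, dissolved in 10 mM Tris, A515. Growth relative to time-zero and untreated control.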
# SF-268 = assay: Antitumor activity against human SF-268 cells assessed as growth inhibition at 10 uM relative to control; how it was run: as §1
# SF-295 = assay: Antitumor activity against human SF-295 cells assessed as growth inhibition at 10 uM relative to control; how it was run: as §1
# SF-539 = assay: Antitumor activity against human SF-539 cells assessed as growth inhibition at 10 uM relative to control; how it was run: as §1
# SNB-75 = assay: Antitumor activity against human SNB-75 cells assessed as growth inhibition at 10 uM relative to control; how it was run: as §2
# U-251 = assay: Antitumor activity against human U-251 cells assessed as growth inhibition at 10 uM relative to control; how it was run: as §2
# LOX IMVI = assay: Antitumor activity against human LOX IMVI cells assessed as growth inhibition at 10 uM relative to control; how it was run: as §1
# M14 = assay: Antitumor activity against human M14 cells assessed as growth inhibition at 10 uM relative to control; how it was run: as §1
# MDA-MB-435 = assay: Antitumor activity against human MDA-MB-435 cells assessed as growth inhibition at 10 uM relative to control; how it was run: as §1
# SK-MEL-2 = assay: Antitumor activity against human SK-MEL-2 cells assessed as growth inhibition at 10 uM relative to control; how it was run: as §1
# SK-MEL-28 = assay: Antitumor activity against human SK-MEL-28 cells assessed as growth inhibition at 10 uM relative to control; how it was run: as §2
# SK-MEL-5 = assay: Antitumor activity against human SK-MEL-5 cells assessed as growth inhibition at 10 uM relative to control; how it was run: as §2
# UACC-257 = assay: Antitumor activity against human UACC-257 cells assessed as growth inhibition at 10 uM relative to control; how it was run: as §2
# UACC-62 = assay: Antitumor activity against human UACC-62 cells assessed as growth inhibition at 10 uM relative to control; how it was run: as §2
# IGROV-1 = assay: Antitumor activity against human IGROV-1 cells assessed as growth inhibition at 10 uM relative to control; how it was run: as §1
# OVCAR-3 = assay: Antitumor activity against human OVCAR-3 cells assessed as growth inhibition at 10 uM relative to control; how it was run: as §1
# OVCAR-4 = assay: Antitumor activity against human OVCAR-4 cells assessed as growth inhibition at 10 uM relative to control; how it was run: as §1
# OVCAR-8 = assay: Antitumor activity against human OVCAR-8 cells assessed as growth inhibition at 10 uM relative to control; how it was run: as §1
# SK-OV-3 = assay: Antitumor activity against human SK-OV-3 cells assessed as growth inhibition at 10 uM relative to control; how it was run: as §2
# 786-0 = assay: Antitumor activity against human 786-0 cells assessed as growth inhibition at 10 uM relative to control; how it was run: as §1
# A498 = assay: Antitumor activity against human A498 cells assessed as growth inhibition at 10 uM relative to control; how it was run: as §1
# ACHN = assay: Antitumor activity against human ACHN cells assessed as growth inhibition at 10 uM relative to control; how it was run: as §1
# CAKI-1 = assay: Antitumor activity against human CAKI-1 cells assessed as growth inhibition at 10 uM relative to control; how it was run: as §1
# RXF 393 = assay: Antitumor activity against human RXF 393 cells assessed as growth inhibition at 10 uM relative to control; how it was run: as §1
# SN12C = assay: Antitumor activity against human SN12C cells assessed as growth inhibition at 10 uM relative to control; how it was run: as §2
# UO-31 = assay: Antitumor activity against human UO-31 cells assessed as growth inhibition at 10 uM relative to control; how it was run: as §2
# PC-3 = assay: Antitumor activity against human PC-3 cells assessed as growth inhibition at 10 uM relative to control; how it was run: as §1
# DU-145 = assay: Antitumor activity against human DU-145 cells assessed as growth inhibition at 10 uM relative to control; how it was run: as §1
# MDA-MB-231 = assay: Antitumor activity against human MDA-MB-231 cells assessed as growth inhibition at 10 uM relative to control; how it was run: as §1
# BT-549 = assay: Antitumor activity against human BT-549 cells assessed as growth inhibition at 10 uM relative to control; how it was run: as §1
# T47D = assay: Antitumor activity against human T47D cells assessed as growth inhibition at 10 uM relative to control; how it was run: as §2
# MDA-MB-468 = assay: Antitumor activity against human MDA-MB-468 cells assessed as growth inhibition at 10 uM relative to control; how it was run: as §1
smiles,measurement,setting,value
N#Cc1c(-c2ccc(Cl)cc2)nc(N/N=C/c2ccc[nH]2)nc1N1CCOCC1,inhibition of growth at 10 µM,HL-60,97.7%
same,inhibition of growth at 10 µM,MOLT-4,82.6%
same,inhibition of growth at 10 µM,EKVX,34%
same,inhibition of growth at 10 µM,HOP-62,58.4%
same,inhibition of growth at 10 µM,HOP-92,31.1%
same,inhibition of growth at 10 µM,NCI-H226,31.1%
same,inhibition of growth at 10 µM,NCI-H322M,< 1%
same,inhibition of growth at 10 µM,NCI-H460,63.3%
same,inhibition of growth at 10 µM,NCI-H522,91.7%
same,inhibition of growth at 10 µM,COLO 205,18.4%
same,inhibition of growth at 10 µM,HCT-116,< 1%
same,inhibition of growth at 10 µM,HCT-15,21.1%
same,inhibition of growth at 10 µM,HT-29,33.8%
same,inhibition of growth at 10 µM,KM12,63.5%
same,inhibition of growth at 10 µM,SW-620,10.8%
same,inhibition of growth at 10 µM,SF-268,53.8%
same,inhibition of growth at 10 µM,SF-295,41.6%
same,inhibition of growth at 10 µM,SF-539,66.6%
same,inhibition of growth at 10 µM,SNB-75,< 1%
same,inhibition of growth at 10 µM,U-251,< 1%
same,inhibition of growth at 10 µM,LOX IMVI,12.2%
same,inhibition of growth at 10 µM,M14,< 1%
same,inhibition of growth at 10 µM,MDA-MB-435,< 1%
same,inhibition of growth at 10 µM,SK-MEL-2,< 1%
same,inhibition of growth at 10 µM,SK-MEL-28,< 1%
same,inhibition of growth at 10 µM,SK-MEL-5,14.8%
same,inhibition of growth at 10 µM,UACC-257,12.1%
same,inhibition of growth at 10 µM,UACC-62,12%
same,inhibition of growth at 10 µM,IGROV-1,32.6%
same,inhibition of growth at 10 µM,OVCAR-3,54.4%
same,inhibition of growth at 10 µM,OVCAR-4,25.9%
same,inhibition of growth at 10 µM,OVCAR-8,14.9%
same,inhibition of growth at 10 µM,SK-OV-3,15.3%
same,inhibition of growth at 10 µM,786-0,76.1%
same,inhibition of growth at 10 µM,A498,68.3%
same,inhibition of growth at 10 µM,ACHN,17.5%
same,inhibition of growth at 10 µM,CAKI-1,< 1%
same,inhibition of growth at 10 µM,RXF 393,< 1%
same,inhibition of growth at 10 µM,SN12C,59.9%
same,inhibition of growth at 10 µM,UO-31,85.2%
same,inhibition of growth at 10 µM,PC-3,53.4%
same,inhibition of growth at 10 µM,DU-145,15.8%
same,inhibition of growth at 10 µM,MDA-MB-231,20.3%
same,inhibition of growth at 10 µM,BT-549,83.1%
same,inhibition of growth at 10 µM,T47D,35.1%
same,inhibition of growth at 10 µM,MDA-MB-468,21.8%
CSc1nc(Cl)c(C#N)c(-c2ccc(Cl)cc2)n1,inhibition of growth at 10 µM,HL-60,< 1%
same,inhibition of growth at 10 µM,MOLT-4,27.6%
same,inhibition of growth at 10 µM,EKVX,< 1%
same,inhibition of growth at 10 µM,HOP-62,< 1%
same,inhibition of growth at 10 µM,HOP-92,< 1%
same,inhibition of growth at 10 µM,NCI-H226,< 1%
same,inhibition of growth at 10 µM,NCI-H322M,< 1%
same,inhibition of growth at 10 µM,NCI-H460,< 1%
same,inhibition of growth at 10 µM,NCI-H522,< 1%
same,inhibition of growth at 10 µM,COLO 205,< 1%
same,inhibition of growth at 10 µM,HCT-116,< 1%
same,inhibition of growth at 10 µM,HCT-15,< 1%
same,inhibition of growth at 10 µM,HT-29,< 1%
same,inhibition of growth at 10 µM,KM12,< 1%
same,inhibition of growth at 10 µM,SW-620,< 1%
same,inhibition of growth at 10 µM,SF-268,< 1%
same,inhibition of growth at 10 µM,SF-295,< 1%
same,inhibition of growth at 10 µM,SF-539,< 1%
same,inhibition of growth at 10 µM,SNB-75,26.8%
same,inhibition of growth at 10 µM,U-251,< 1%
same,inhibition of growth at 10 µM,LOX IMVI,< 1%
same,inhibition of growth at 10 µM,M14,< 1%
same,inhibition of growth at 10 µM,MDA-MB-435,< 1%
same,inhibition of growth at 10 µM,SK-MEL-2,< 1%
same,inhibition of growth at 10 µM,SK-MEL-28,< 1%
same,inhibition of growth at 10 µM,SK-MEL-5,< 1%
same,inhibition of growth at 10 µM,UACC-257,< 1%
same,inhibition of growth at 10 µM,UACC-62,25.6%
same,inhibition of growth at 10 µM,IGROV-1,< 1%
same,inhibition of growth at 10 µM,OVCAR-3,< 1%
same,inhibition of growth at 10 µM,OVCAR-4,< 1%
same,inhibition of growth at 10 µM,OVCAR-8,< 1%
same,inhibition of growth at 10 µM,SK-OV-3,< 1%
same,inhibition of growth at 10 µM,786-0,< 1%
same,inhibition of growth at 10 µM,A498,< 1%
same,inhibition of growth at 10 µM,ACHN,< 1%
same,inhibition of growth at 10 µM,CAKI-1,< 1%
same,inhibition of growth at 10 µM,RXF 393,< 1%
same,inhibition of growth at 10 µM,SN12C,< 1%
same,inhibition of growth at 10 µM,UO-31,< 1%
same,inhibition of growth at 10 µM,PC-3,< 1%
same,inhibition of growth at 10 µM,DU-145,< 1%
same,inhibition of growth at 10 µM,MDA-MB-231,< 1%
same,inhibition of growth at 10 µM,BT-549,11.2%
same,inhibition of growth at 10 µM,T47D,< 1%
same,inhibition of growth at 10 µM,MDA-MB-468,< 1%
